Laboratory results as given in publication PMC6643050 (Lipids, 2018).
Several values for one entry are separate records, joined by “and”; a condition that tells them apart may be missing. Equal entries are not always repeated.

Tests used:
Δ^1–28 L-PGDS [1] = target: T1, Δ^1–28 L-PGDS (Homo sapiens, UniProt P41222); assay: Fluorescence displacement binding assay; details: for Binding to Δ^1–28 L-PGDS, DAUDA displacement: DAUDA probe
T1 sequence (P41222 29-190): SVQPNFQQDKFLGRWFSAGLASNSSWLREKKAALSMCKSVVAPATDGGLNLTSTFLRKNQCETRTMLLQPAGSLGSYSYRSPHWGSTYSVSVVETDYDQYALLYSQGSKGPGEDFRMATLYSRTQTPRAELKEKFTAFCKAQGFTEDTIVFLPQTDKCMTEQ

Δ^1–28 L-PGDS [2] = target: T1, Δ^1–28 L-PGDS; assay: Intrinsic tryptophan fluorescence quenching assay; assay type: binding; details: compound 20 μM, L-PGDS 1.5 μM, pH 8.0; mean ± SE
Outline: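 Recombinant human Δ1–28 L-PGDS, delipidated on hydroxypropyl-beaded dextran (1 h, 37 °C), used at 1.5 μM in 5 mM Tris–HCl pH 8.0. Test compound (2 mM DMSO stock) added at 20 μM final; equilibrated 30 min at 25 °C. Tryptophan fluorescence read at ex/em 282/340 nm and corrected for nonspecific effects with N-acetyl-L-tryptophanamide (1.5 μM). Reported relative to vehicle; ≥3 independent assays.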

Δ^1–28 L-PGDS [3] = target: T1, Δ^1–28 L-PGDS; assay: Determination of fluorescent probe binding affinity
L-PGDS = details: known high-affinity L-PGDS ligand; ref Breustedt et al., 2006; cited from earlier work
[4] = DAUDA (500 nM) displacement, L-PGDS 3 μM, pH 7.6, 25 °C, mean ± SE
[5] = Ki, DAUDA (500 nM) displacement, L-PGDS 3 μM, pH 7.6, 25 °C, mean ± SE

## CCCCCc1cc(O)c2c(c1)OC(C)(C)[C@@H]1CCC(C)=C[C@@H]21 [THC, Δ^9-tetrahydrocannabinol]
Δ^1–28 L-PGDS [1]; [4]
  Ki: 175 ± 26 µM
Δ^1–28 L-PGDS [2]
  Quenching (%), fluorescence reduction relative to vehicle-treated Δ^1–28 L-PGDS: 14.0 ± 2.2%

## CCCCCC/C=C\CCCCCCCC(=O)O [PLA, palmitoleic acid]
Δ^1–28 L-PGDS [1]; [5]
  Ki: 3.7 ± 0.5 µM
Δ^1–28 L-PGDS [2]
  Quenching (%), fluorescence reduction relative to vehicle-treated Δ^1–28 L-PGDS: 11.9 ± 2.3%

## O=S(=O)(O)c1cccc2cccc(Nc3ccccc3)c12 [ANS, 1-anilinonaphthalene-8-sulfonic acid]
Δ^1–28 L-PGDS [3]
  Kd: 3.4 ± 0.8 µM

## CCCCC/C=C\C/C=C\C/C=C\C/C=C\CCCC(=O)OC(CO)CO [2-AG, 2-arachidonoylglycerol]
Δ^1–28 L-PGDS [1]
  Binding to Δ^1–28 L-PGDS, DAUDA displacement: did not bind
Δ^1–28 L-PGDS [1]; [5]
  Ki: > 200 µM
Δ^1–28 L-PGDS [2]
  Quenching (%), fluorescence reduction relative to vehicle-treated Δ^1–28 L-PGDS: −0.8 ± 3.0%

## O=C(O)C1[C@H](c2ccccc2)C(C(=O)Oc2cccc3ccccc23)[C@H]1c1ccccc1 (some centres unmarked) [SBFI-26]
Δ^1–28 L-PGDS [1]; [4]
  Ki: 3 ± 0.5 µM
Δ^1–28 L-PGDS [2]
  Quenching (%), fluorescence reduction relative to vehicle-treated Δ^1–28 L-PGDS: 33.3 ± 2.2%

## CCCCCCC(C)(C)c1cc(O)c2c(c1)OC(C)(C)[C@@H]1CC=C(C(=O)O)C[C@@H]21 [AJA, ajulemic acid]
Δ^1–28 L-PGDS [1]; [5]
  Ki: 2.2 µM and 2.3 µM
Δ^1–28 L-PGDS [2]
  Quenching (%), fluorescence reduction relative to vehicle-treated Δ^1–28 L-PGDS: 21.9 ± 2.9%

## CCCCCCCC/C=C\CCCCCCCC(N)=O [Oleamide]
Δ^1–28 L-PGDS [1]; [5]
  Ki: > 200 µM
Δ^1–28 L-PGDS [2]
  Quenching (%), fluorescence reduction relative to vehicle-treated Δ^1–28 L-PGDS: 3.6 ± 2.0%

## CCCCCCCCCCCCCCCC(=O)NCCO [PEA, palmitoylethanolamide]
Δ^1–28 L-PGDS [1]
  Binding to Δ^1–28 L-PGDS, DAUDA displacement: did not display any appreciable binding
Δ^1–28 L-PGDS [1]; [5]
  Ki: > 200 µM
Δ^1–28 L-PGDS [2]
  Quenching (%), fluorescence reduction relative to vehicle-treated Δ^1–28 L-PGDS: 1.3 ± 4.7%

## CC1=C(/C=C/C(C)=C/C=C/C(C)=C/C(=O)O)C(C)(C)CCC1 [all-trans retinoic acid]
Δ^1–28 L-PGDS [2]
  Quenching (%), fluorescence reduction relative to vehicle-treated Δ^1–28 L-PGDS: 71.1 ± 1.4%
L-PGDS
  Kd: 0.29 µM

## CCCCC[C@H](O)/C=C/[C@H]1[C@H](O)CC(=O)[C@@H]1C/C=C\CCCC(=O)O [PGE2, prostaglandin E2]
Δ^1–28 L-PGDS [1]; [5]
  Ki: 128 ± 16 µM
Δ^1–28 L-PGDS [2]
  Quenching (%), fluorescence reduction relative to vehicle-treated Δ^1–28 L-PGDS: 6.5 ± 1.5%

## CN(C)c1cccc2c(S(=O)(=O)NCCCCCCCCCCC(=O)O)cccc12 [DAUDA, 11-(dansylamino)undecanoic acid]
Δ^1–28 L-PGDS [3]
  Kd: 0.96 ± 0.08 µM

## CCCCC[C@H](O)/C=C/[C@@H]1[C@@H](C/C=C\CCCC(=O)O)[C@@H](O)C[C@H]1O [PGF2α, prostaglandin F2α]
Δ^1–28 L-PGDS [1]; [5]
  Ki: 81 ± 9 µM
Δ^1–28 L-PGDS [2]
  Quenching (%), fluorescence reduction relative to vehicle-treated Δ^1–28 L-PGDS: 2.7 ± 1.7%

## C=C(C)[C@@H]1CCC(C)=C[C@H]1c1c(O)cc(CCCCC)cc1O [CBD, cannabidiol]
Δ^1–28 L-PGDS [1]; [5]
  Ki: 77.9 ± 3.9 µM
Δ^1–28 L-PGDS [2]
  Quenching (%), fluorescence reduction relative to vehicle-treated Δ^1–28 L-PGDS: 7.2 ± 2.1%

## CCCCCc1cc(O)c2c(c1)OC(C)(C)[C@@H]1CCC(C(=O)O)=C[C@@H]21 [THC-COOH, 11-nor-9-carboxy-Δ^9-tetrahydrocannabinol]
Δ^1–28 L-PGDS [1]; [4]
  Ki: 7.8 ± 1.7 µM
Δ^1–28 L-PGDS [1]; DAUDA displacement
  Ki: 7.8 ± 1.7 µM
Δ^1–28 L-PGDS [2]
  Quenching (%), fluorescence reduction relative to vehicle-treated Δ^1–28 L-PGDS: 15.6 ± 1.3%

## CCCCCCC(CCCCCCCCCCC(=O)O)N(C)c1ccc([N+](=O)[O-])c2nonc12 (centres unmarked) [NBD-stearate, 12-N-methyl-(7-nitrobenz-2-oxa-1,3-diazo)aminostearic acid]
Δ^1–28 L-PGDS [3]; L-PGDS 1 μM titrated with probe
  Binding of fluorescent probe: did not exhibit appreciable binding

## CCCCCCCC/C=C\CCCCCCCC(=O)NCCO [OEA, oleoylethanolamide]
Δ^1–28 L-PGDS [1]
  Binding to Δ^1–28 L-PGDS, DAUDA displacement: did not display any appreciable binding
Δ^1–28 L-PGDS [1]; [5]
  Ki: > 200 µM
Δ^1–28 L-PGDS [2]
  Quenching (%), fluorescence reduction relative to vehicle-treated Δ^1–28 L-PGDS: −0.9 ± 2.1%

## CCCCCCCC/C=C\CCCCCCCC(=O)O [OLA, oleic acid]
Δ^1–28 L-PGDS [1]; [5]
  Ki: 1.8 ± 0.9 µM
Δ^1–28 L-PGDS [2]
  Quenching (%), fluorescence reduction relative to vehicle-treated Δ^1–28 L-PGDS: 15.1 ± 3.7%

## CCCCC/C=C\C/C=C\C/C=C\C/C=C\CCCC(=O)NCCO [AEA, N-arachidonoylethanolamine]
Δ^1–28 L-PGDS [1]; ANS probe (500 nM)
  Affinity for Δ^1–28 L-PGDS, ANS displacement: lack of affinity
Δ^1–28 L-PGDS [1]
  Binding to Δ^1–28 L-PGDS, DAUDA displacement: did not bind
Δ^1–28 L-PGDS [1]; [5]
  Ki: > 200 µM
Δ^1–28 L-PGDS [2]
  Quenching (%), fluorescence reduction relative to vehicle-treated Δ^1–28 L-PGDS: 3.1 ± 3.3%

## prostaglandin E2-glyceryl ester [PGE2-GE]
Δ^1–28 L-PGDS [1]; [4]
  Ki: 11.2 ± 1.2 µM
Δ^1–28 L-PGDS [2]
  Quenching (%), fluorescence reduction relative to vehicle-treated Δ^1–28 L-PGDS: 15.1 ± 1.7%

## 11-hydroxy-Δ^9-tetrahydrocannabinol [11-OH-THC]
Δ^1–28 L-PGDS [1]; [4]
  Ki: 61 ± 14 µM
Δ^1–28 L-PGDS [1]; DAUDA displacement
  Ki: 61 ± 14 µM
Δ^1–28 L-PGDS [2]
  Quenching (%), fluorescence reduction relative to vehicle-treated Δ^1–28 L-PGDS: 9.7 ± 1.3%

## CCCCC[C@H](O)/C=C/[C@@H]1[C@@H](C/C=C\CCCC(=O)NCCO)[C@@H](O)C[C@H]1O [Prostamide F2α]
Δ^1–28 L-PGDS [1]; [4]
  Ki: > 200 µM
Δ^1–28 L-PGDS [1]
  Binding to Δ^1–28 L-PGDS, DAUDA displacement: not found to bind with any appreciable affinity
Δ^1–28 L-PGDS [2]
  Quenching (%), fluorescence reduction relative to vehicle-treated Δ^1–28 L-PGDS: 0.1 ± 2.6%
